# Results from ChEMBL document CHEMBL1275311, “Synthesis and vasodilation activity of some novel bis(3-pyridinecarbonitrile) derivatives” (Eur J Med Chem, 2010).
# Tested on: Thoracic aorta
# Test: Vasodilatory activity in Wistar rat thoracic aorta assessed as reduction of norepinephrine hydrochloride-induced vasoconstriction
# Assay type: functional, tissue-based
# Procedure, shortened: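 Isolated rat aorta preparation with contractile response recorded. Compounds were dissolved in DMSO, with vehicle-only controls run at the same DMSO concentrations. Relaxation was plotted against compound concentration (mM) to give concentration–response curves, and IC50 was calculated by the best-fit line technique.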
row,SMILES,IC50 [µM]
1,COc1nc(-c2ccccc2)cc(-c2ccccc2OCCOc2ccccc2-c2cc(-c3ccccc3)nc(OC)c2C#N)c1C#N,1050
2,COc1nc(-c2ccc(Cl)cc2)cc(-c2ccccc2OCCOc2ccccc2-c2cc(-c3ccc(Cl)cc3)nc(OC)c2C#N)c1C#N,665
3,COc1ccc(-c2cc(-c3ccccc3OCCOc3ccccc3-c3cc(-c4ccc(OC)cc4)nc(OC)c3C#N)c(C#N)c(OC)n2)cc1,890
4,COc1nc(-c2cccs2)cc(-c2ccccc2OCCOc2ccccc2-c2cc(-c3cccs3)nc(OC)c2C#N)c1C#N,1270
5,CCOc1nc(-c2cccs2)cc(-c2ccccc2OCCOc2ccccc2-c2cc(-c3cccs3)nc(OCC)c2C#N)c1C#N,865

# Second part, the molecule after the results:
row,IC50 [µM],SMILES
1,862,CCOc1nc(-c2ccccc2)cc(-c2ccccc2OCCOc2ccccc2-c2cc(-c3ccccc3)nc(OCC)c2C#N)c1C#N
2,622,CCOc1nc(-c2ccc(Cl)cc2)cc(-c2ccccc2OCCOc2ccccc2-c2cc(-c3ccc(Cl)cc3)nc(OCC)c2C#N)c1C#N
3,517,COc1nc(-c2ccc(F)cc2)cc(-c2ccccc2OCCOc2ccccc2-c2cc(-c3ccc(F)cc3)nc(OC)c2C#N)c1C#N
4,470,CCOc1nc(-c2ccc(F)cc2)cc(-c2ccccc2OCCOc2ccccc2-c2cc(-c3ccc(F)cc3)nc(OCC)c2C#N)c1C#N
5,795,COc1nc(-c2ccc(C)cc2)cc(-c2ccccc2OCCOc2ccccc2-c2cc(-c3ccc(C)cc3)nc(OC)c2C#N)c1C#N
6,696,CCOc1nc(-c2ccc(OC)cc2)cc(-c2ccccc2OCCOc2ccccc2-c2cc(-c3ccc(OC)cc3)nc(OCC)c2C#N)c1C#N
7,970,CCOc1nc(-c2ccc(O)cc2)cc(-c2ccccc2OCCOc2ccccc2-c2cc(-c3ccc(O)cc3)nc(OCC)c2C#N)c1C#N
